Rows were chosen to be rich in hits. Some 2.1% of all compounds tested hit in one or more screens of this group.
STEP block: STEP phosphatase inhibitors, primary screen, biochemical, fluorescence intensity, uHTS | 360,000 tested, 0.25% active | Tyrosine-protein phosphatase non-receptor type 5 (Homo sapiens), P54829 | AID 588621, 2011 | recombinant STEP, OMFP fluorogenic substrate | inhibition, % at 20 µM;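 active = inhibition at 20 µM, scaled per plate between control wells, above about 37%, limit read from the data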
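System: STEP (striatal-enriched tyrosine phosphatase) enzyme, cell-free; medium: Bis-Tris pH 6.0 buffer with DTT, detergent; dosing: 20 µM, 1% DMSO; times: reaction 20 min, ambient temperature; detection: fluorescence, 480/540 nm; read-out basis: normalized % inhibition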
DNMT1 inh: human DNMT1 methyltransferase inhibitors, primary screen, biochemical, molecular beacon, fluorescence, HinP1I cleavage, uHTS; DNA (cytosine-5)-methyltransferase 1 (Homo sapiens), P26358; inhibition (reported as % activation of signal), % at 10 µM; 360,000 tested, 0.83% active; AID 588458, 2011; in the data active = inhibition above about 50%
GRK2 aptamer HTS: compounds blocking aptamer binding on GRK2 – biochemical, human GRK2, bead flow cytometry, HTS, primary screen; Beta-adrenergic receptor kinase 1 (Homo sapiens), P25098; inhibition of aptamer binding, % at 10 µM; FAM-aptamer displacement from GRK2; 330,000 tested, 0.59% active;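 active = inhibition of aptamer binding above 40%, roughly 3 SD of noise, on plates passing a quality check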;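 note: median bead fluorescence of bound FAM aptamer so fluorescent compounds give negative values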
Scp1 inh: Scp-1 phosphatase inhibitors, primary screen, biochemical, colorimetric, uHTS. Recombinant Scp1, phosphopeptide, malachite green phosphate absorbance. inhibition, % at 20 µM. 340,000 tested, 0.88% active. AID 493091, 2011;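 active = inhibition above about 50% at 20 µM, limit read from the data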
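System: truncated SCP-1 phosphatase (76-261aa); medium: Tris acetate buffer pH 5.5 with MgCl2 and Tween-20; incubation: 45 min room-temperature reaction, 5 min colour, 30 min stabiliser; compound: single 20 µM dose, 1% DMSO; reagent: Phosphorylated 17-residue peptide substrate; read-out: % inhibition at 20 µM; technique: colorimetric free-phosphate detection, absorbance 630 nm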
SUMO1 PPI mod: modulators of SUMO1 protein-protein interactions, primary screen, biochemical, uHTS; Small ubiquitin-related modifier 1 (Homo sapiens), P63165; SUMO1 binding to a labelled peptide, TR-FRET, 1 h; inhibition, % at 20 µM; 360,000 tested, 0.33% active; in the data active = inhibition above about 37%
LMPTP block: LMPTP phosphatase inhibitors, primary screen, biochemical, fluorescence intensity, uHTS; Low molecular weight phosphotyrosine protein phosphatase (Homo sapiens), P24666; recombinant LMPTP-A, OMFP fluorogenic substrate; inhibition, % at 20 µM; 360,000 tested, 0.22% active;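 active = compounds that cut the enzyme signal by at least half of the control window in the single-dose screen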
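Material: LMPTP-A; amount: 0.625 nM enzyme; doses: single 20 µM dose; times: reaction 50 min, room temperature, dark; technique: fluorescence intensity of OMFP turnover product; benchmarks: no-enzyme and uninhibited controls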
Scp1 confirm: Scp-1 phosphatase inhibitors, retest, confirmation, biochemical, colorimetric, single concentration | shares compounds with Scp1 inh | recombinant SCP-1 catalytic domain, phosphate release, malachite green absorbance | inhibition, % at 20 µM | 2,500 tested, 61% active
Scp-1 MG ctr: colorimetric readout interference by compounds, confirmation, artefact control for Scp-1 inhibitor project, biochemical, single concentration. shares compounds with Scp1 inh. 2,500 tested, under 10 active. Colorimetric interference counterscreen, malachite green absorbance 630 nm. apparent inhibition (interference), % at 20 µM;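 note: compounds added after enzyme reaction finished so only phosphate colour detection is probed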
Scp-1 Tm shift: Scp-1 binding by thermal shift, confirmation, orthogonal assay for Scp-1 inhibitor project, biophysical, differential scanning fluorimetry | 1,500 tested, 25% active | thermal shift relative to vanadate control, % at 40 µM | Recombinant SCP1, Sypro Orange thermal shift Tm | shares compounds with Scp1 inh | AID 540329, 2011;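 active = substances whose mean melting-temperature shift, as a percentage of the reference inhibitor's shift, reaches about 5.3%, limit read from the data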
Numbers stand for hits; - = inactive; . = no result given.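 Rule for the calls, unless noted: active = inhibition of at least 30% at 20 µM; inactive = the rest.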

SMILES	STEP block	DNMT1 inh	GRK2 aptamer HTS	Scp1 inh	SUMO1 PPI mod	LMPTP block	Scp1 confirm	Scp-1 MG ctr	Scp-1 Tm shift
Nc1cc(=O)[nH]c(SCC(=O)Nc2cc(Cl)cc(Cl)c2)n1	-	-	-	-	-	-	-	-	.
CC(/C=C/c1ccccc1F)=N\NC(=O)c1ccc(Cl)cc1	-	-	-	52	-	-	-	-	.
Cc1ccoc1C(=O)NCCNC(=O)c1occc1C	-	-	-	-	-	-	.	.	.
C[N+]1(CC2COC3(CCCCC3)O2)CCCCC1 (stereo not drawn)	-	-	-	107.9	-	-	74.9	-	-
CCCCNc1nnc(Cc2ccc(Cl)cc2)c(=O)[nH]1	-	-	-	97	-	-	76	-	-
COc1ccc(NS(=O)(=O)c2cccc(C(=O)NNC(=O)c3cccn3C)c2)cc1	-	-	-	63	-	-	65	-	6.8
Cc1coc2c(C)c3oc(=O)c(CCC(=O)N[C@@H](C)C(=O)N[C@@H](Cc4ccccc4)C(=O)O)c(C)c3cc12	44	-	-	104	-	-	64	-	-
Cc1c(C(=O)O)sc2nc(CSc3ncc(C(F)(F)F)cc3Cl)[nH]c(=O)c12	-	-	-	96.7	-	-	48.8	-	-
C/C(N)=C(/C#N)C(=O)CSc1nnc(Nc2cccc(C)c2C)s1	-	-	-	-	-	-	.	.	.
CC[N+]1(C)CC2CCC(C)(C1)C2(C)C (stereo not drawn)	-	-	.	56	-	-	39	-	-
Cc1ccc(O)c(C(=O)c2cnn(C(=O)COc3ccc(Cl)cc3)c2)c1	-	-	-	82	-	-	73	-	-
O=C(O)C1(S(=O)(=O)CCC(F)=C(F)F)CC1	-	-	-	98	-	-	-	-	.
O=C(Cc1n[nH]c(=O)c2ccccc12)OCC(=O)c1ccc(F)cc1	-	-	-	-	-	-	.	.	.
CCOc1cccc(/C(O)=C2/C(=O)C(=O)N(Cc3cccnc3)C2c2ccco2)c1 (stereo not drawn)	-	-	-	-	-	-	.	.	.
O=C(CS(=O)CC(=O)N(CC(=O)NC1CCCC1)c1ccccc1F)Nc1ccc(F)cc1 (stereo not drawn)	-	-	-	-	-	-	.	.	.
O=C1NCCN1CCNS(=O)(=O)c1ccc2ccccc2c1	-	-	-	-	-	-	-	-	.
C[n+]1cccc(/C=N/NC(=O)CC23CC4CC(CC(C4)C2)C3)c1	-	-	-	82.7	-	-	-	-	.
O=C(O)/C(=C\c1cccc(C(F)(F)F)c1)c1ccc(S(=O)(=O)N2CCCC2)s1	-	-	-	-	-	-	.	.	.
COc1cccc2cc(/C(=N/O)c3ccccc3)oc12	-	-	-	-	-	-	.	.	.
